Columns and labels:
[1] = Metabolic stability in human liver microsomes assessed as compound metabolized at 5 uM measured after 15 mins; type: ADME; conditions: read-out: Drug metabolism
Summary of the method: (§1)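 Human or rat liver microsomes incubated with compound at 5 μM for 15 min; read-out is % of parent metabolized; means of at least two experiments.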

[2] = Metabolic stability in rat liver microsomes assessed as compound metabolized at 5 uM measured after 15 mins; type: ADME; conditions: read-out: Drug metabolism; summary of the method: as §1
[3] = Elimination half life in Sprague-Dawley rat at […], iv or 10 mg/kg, po; type: ADME, organism-based; conditions: in vivo, read-out: beta t1/2 (converted)
[4] = Lipophilicity, log P of the compound; type: physicochemical; conditions: octanol/water
[5] = AUC (0 to infinity) in Beagle dog at 1 mg/kg, iv or 5 mg/kg, po; type: ADME, organism-based, Canis lupus familiaris; conditions: in vivo
Summary of the method: (§2)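 Male Beagle dogs, 1 mg/kg i.v. and 5 mg/kg p.o., vehicle 20% HP-β-CD + HCl solution at pH 4; values are individual animals (two dogs) or mean of three animals ± SD.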

[6] = Apparent permeability across apical to basolateral side over basolateral to apical side in pig LLC-PK1 cells at 1 uM measured after 120 mins; type: ADME, cell-based, Sus scrofa
[7] = Clearance in Beagle dog at 1 mg/kg, iv or 5 mg/kg, po; type: ADME, organism-based, Canis lupus familiaris; conditions: in vivo; summary of the method: as §2
[8] = AUC (0 to infinity) in Sprague-Dawley rat at […], iv or 10 mg/kg, po; type: ADME, organism-based; conditions: in vivo
[9] = Tmax in Beagle dog at 1 mg/kg, iv or 5 mg/kg, po; type: ADME, organism-based, Canis lupus familiaris; conditions: in vivo
Summary of the method: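 Male Beagle dogs given 5 mg/kg orally and 1 mg/kg intravenously, formulated in 20% HP-β-CD + HCl solution at pH 4. Tmax reported as mean ± SD of three animals.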

[10] = Oral bioavailability in Beagle dog at 5 mg/kg; type: ADME, organism-based, Canis lupus familiaris; conditions: in vivo; summary of the method: as §2
[11] = Cmax in Sprague-Dawley rat at […], iv or 10 mg/kg, po; type: ADME, organism-based; conditions: in vivo
[12] = Dissociation constant, pKa of the compound; type: physicochemical
[13] = Tmax in Sprague-Dawley rat at […], iv or 10 mg/kg, po; type: ADME, organism-based; conditions: in vivo
[14] = Cmax in Beagle dog at 1 mg/kg, iv or 5 mg/kg, po; type: ADME, organism-based, Canis lupus familiaris; conditions: in vivo; summary of the method: as §2
[15] = Clearance in Sprague-Dawley rat at […], iv or 10 mg/kg, po; type: ADME, organism-based; conditions: in vivo
[16] = Half life in Beagle dog at 1 mg/kg, iv or 5 mg/kg, po; type: ADME, organism-based, Canis lupus familiaris; conditions: in vivo; summary of the method: as §2
[17] = Oral bioavailability in Sprague-Dawley rat at 10 mg/kg; type: ADME, organism-based; conditions: in vivo
[18] = Ratio of drug level in brain to plasma of Swiss mouse at 10 mg/kg, sc measured after 1 hr; type: ADME, organism-based; conditions: brain and plasma, read-out: BPR
Summary of the method: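 Swiss mice, single 10 mg/kg s.c. dose in 20% HP-β-CD + HCl solution at pH 4; brain/plasma ratio taken 1 h post-dose.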

| Structure (SMILES) | metabolised at […], 5 µM [1] [%] | metabolised at […], 5 µM [2] [%] | other results |
| --- | --- | --- | --- |
| Fc1cccc(F)c1N1CCN(Cc2ccn3c(CC4CC4)nnc3c2C(F)(F)F)CC1 | 55 | 99 |  |
| Fc1ccc(OC2CCN(Cc3ccn4c(CC5CC5)nnc4c3C(F)(F)F)CC2)c(F)c1 | 25 | 57 |  |
| FC(F)(F)c1c(CN2CCC(F)(c3ccccc3)CC2)ccn2c(CC3CC3)nnc12 | 24 | 78 |  |
| COC1(c2ccccc2)CCN(Cc2ccn3c(CC4CC4)nnc3c2C(F)(F)F)CC1 | 69 | 98 |  |
| Fc1ccc([C@H]2CC[C@H](NCc3ccn4c(CC5CC5)nnc4c3C(F)(F)F)CC2)c(F)c1 | 33 | 34 |  |
| Fc1ccccc1C1CCN(Cc2ccn3c(CC4CC4)nnc3c2C(F)(F)F)CC1 | 8 | 85 |  |
| Fc1ccc(N2CCN(Cc3ccn4c(CC5CC5)nnc4c3C(F)(F)F)CC2)c(F)c1 | 7 | 29 | half-life [3]: 180 min; logP [4]: 4.2; AUC(0-inf) [5]: 3960 to 9860 ng·h/mL; Papp at 2 h, 1 µM [6]: 22 ×10⁻⁶ cm/s; clearance [7]: 4 to 6 mL/min/kg; AUC(0-inf) [8]: 11300 ng·h/mL; Tmax [9]: 30 min; bioavailability [10]: 18 to 44%; Cmax [11]: 980 ng/mL; pKa [12]: 5; Tmax [13]: 300 min; Cmax [14]: 459 to 1400 ng/mL; clearance [15]: 16 mL/min/kg; half-life [16]: 420 to 540 min; bioavailability [17]: 100%; Kp at 1 h [18]: 2.1 |
| FC(F)(F)c1c(CN2CCCC(c3ccccc3)C2)ccn2c(CC3CC3)nnc12 (centres undefined) | 51 | 98 |  |
| Fc1ccc([C@H]2CC[C@@H](NCc3ccn4c(CC5CC5)nnc4c3C(F)(F)F)CC2)c(F)c1 | 81 | 84 |  |

The next lines start with results.

| metabolised at […], 5 µM [1] [%] | metabolised at […], 5 µM [2] [%] | Structure (SMILES) | other results |
| --- | --- | --- | --- |
| 6 | 9 | Fc1ccc(C2CCN(Cc3ccn4c(CC5CC5)nnc4c3C(F)(F)F)CC2)c(F)c1 |  |
| 5 | 75 | Fc1cccc(F)c1C1CCN(Cc2ccn3c(CC4CC4)nnc3c2C(F)(F)F)CC1 |  |
| 1 | 9 | FC(F)(F)c1c(CN2CCN(c3ccc(Cl)cc3Cl)CC2)ccn2c(CC3CC3)nnc12 |  |
| 67 | 96 | Fc1ccc(COC2CCN(Cc3ccn4c(CC5CC5)nnc4c3C(F)(F)F)CC2)c(F)c1 |  |
| 13 | 90 | FC(F)(F)c1c(CN2CCC(c3ccccc3Cl)CC2)ccn2c(CC3CC3)nnc12 |  |
| 97 | 99 | CC1(c2ccccc2)CCCN(Cc2ccn3c(CC4CC4)nnc3c2C(F)(F)F)C1 (centres undefined) |  |
| 91 | 99 | Fc1ccc(N2CCCN(Cc3ccn4c(CC5CC5)nnc4c3C(F)(F)F)CC2)c(F)c1 |  |
| 35 | 98 | FC(F)(F)c1c(CN2CCC(c3ccccc3)(C(F)(F)F)CC2)ccn2c(CC3CC3)nnc12 |  |
|  | 25 | FC(F)(F)c1c(N2CCC(c3ccccc3)CC2)ccn2c(CC3CC3)nnc12 | logP [4]: 4.4; AUC(0-inf) [5]: 531 to 957 ng·h/mL; Papp at 2 h, 1 µM [6]: 12 ×10⁻⁶ cm/s; Tmax [9]: 30 min; bioavailability [10]: 18 to 33%; Cmax [14]: 218 to 472 ng/mL; clearance [15]: 31 to 37 mL/min/kg; half-life [16]: 66 to 108 min; Kp at 1 h [18]: 1.4 |
| 23 | 53 | CCCCn1ccc(N2CCC(c3ccccc3)CC2)c(Cl)c1=O [JNJ-40411813] | logP [4]: 4.6; Tmax [9]: 30 min; bioavailability [10]: 20%; pKa [12]: < 2; Tmax [13]: 30 min; Cmax [14]: 373 ng/mL; Kp at 1 h [18]: 1 |

Reference: ChEMBL document CHEMBL3856249 (J Med Chem, 2016)
